Laboratory results: paper PMC6431292 (Journal of molecular biology, 2018)
Numbering of substitutions follows the chain as printed.

Assays:
Assay type in all cases: binding
[1] = biological target: T1, BLVRB (biliverdin reductase B) (Homo sapiens, UniProt P30043); assay: NMR titration
T1 sequence (P30043 1-206): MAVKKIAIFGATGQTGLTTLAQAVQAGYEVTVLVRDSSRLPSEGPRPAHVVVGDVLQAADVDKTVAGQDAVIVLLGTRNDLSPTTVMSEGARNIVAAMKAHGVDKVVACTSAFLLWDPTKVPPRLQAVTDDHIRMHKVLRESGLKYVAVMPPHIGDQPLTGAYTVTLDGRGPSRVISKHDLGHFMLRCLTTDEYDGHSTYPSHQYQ

[2] = biological target: T1, BLVRB (biliverdin reductase B); assay: isothermal titration calorimetry
[3] = biological target: T2, BLVRB (biliverdin reductase B) (Homo sapiens, UniProt P30043, R78A); assay: isothermal titration calorimetry
T2 sequence (P30043 1-206 R78A): T1 sequence (P30043 1-206) with R78A
Summary of the method: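 Human BLVRB (R78A mutant) expressed in E. coli BL21/DE3 with a cleavable N-terminal His-tag, Ni-purified under denaturing conditions, refolded by dialysis, tag removed, then gel-filtered. ITC used 100 μM enzyme in the cell, titrated with reduced or oxidized coenzyme (freshly prepared) at 1 mM. Buffer was 50 mM Bis–Tris pH 6.5, 50 mM NaCl, 1 mM DTT, at 20 °C. Runs were done in duplicate.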

Structure (SMILES)	Kd [1] [nM]	Kd [2] [nM]	Kd [3] [nM]
Cc1cc2nc3c(=O)[nH]c(=O)nc-3n(C[C@H](O)[C@H](O)[C@H](O)COP(=O)(O)OP(=O)(O)OC[C@H]3O[C@@H](n4cnc5c(N)ncnc54)[C@H](O)[C@@H]3O)c2cc1C [FAD]	590000 ± 80000		
NC(=O)C1=CN([C@@H]2O[C@H](COP(=O)(O)OP(=O)(O)OC[C@H]3O[C@@H](n4cnc5c(N)ncnc54)[C@H](OP(=O)(O)O)[C@@H]3O)[C@@H](O)[C@H]2O)C=CC1 [NADPH]		300 ± 200	
NC(=O)c1ccc[n+]([C@@H]2O[C@H](COP(=O)(O)OP(=O)(O)OC[C@H]3O[C@@H](n4cnc5c(N)ncnc54)[C@H](OP(=O)(O)O)[C@@H]3O)[C@@H](O)[C@H]2O)c1 [NADP^+]		400 ± 200	2800 ± 200
